Results: ChEMBL document CHEMBL1122148, “Affinity therapeutics. 1. Selective incorporation of 2-thiouracil derivatives in murine melanomas. Cytostatic activity of 2-thiouracil arotinoids, 2-thiouracil retinoids, arotinoids, and retinoids” (1982)

Key:
S91 [1] = assay: Growth inhibition of Cloudman S91 Melanoma cells at 1 uM drug concentration; values are per cent of control; conditions: Mus musculus
S91 [2] = assay: Growth inhibition of Cloudman S91 Melanoma cells at 10 uM drug concentration; values are per cent of control; conditions: Mus musculus
Mus musculus [3] = assay: Cloudman S 91 melanoma tumor and organ incorporation of radioactivity 48 hr after 2.2 microCi dose injected intramuscularly in mouse kidney; format: functional
Outline: (§1)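 Cloudman S 91 cells in culture (3×10^6) were implanted subcutaneously into the right flank of DBA/2 mice. After 2 weeks the tumors were about 6×7 mm. The ³⁵S-labelled thiouracil was given intramuscularly into the right thigh, and mice were killed 48 h later. Four samples were taken per tumor and one per organ. Tissue was solubilized at 37 °C for 16 h, bleached, and counted by liquid scintillation. Results are radioactivity per mg wet weight.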

Mus musculus [4] = assay: Harding Passey melanoma tumor and organ incorporation of radioactivity 48 hr after 2.2 microCi dose injected intramuscularly in mouse lung; format: functional
Outline: (§2)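 Harding Passey melanoma tissue (strongly melanized) was minced, and the brei was implanted subcutaneously into the right flank of DBA/2 mice. Tumors reached about 6×7 mm by 2 weeks. The ³⁵S-labelled thiouracil was injected intramuscularly into the right thigh, and animals were killed 48 h later. Four samples were taken per tumor and one per organ. Tissue was solubilized at 37 °C for 16 h, bleached, and scintillation-counted. Results are radioactivity per mg wet weight.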

Mus musculus [5] = assay: Cloudman S 91 melanoma tumor and organ incorporation of radioactivity 48 hr after 2.2 microCi dose injected intramuscularly in mouse spleen; format: functional
Outline: as §1

Mus musculus [6] = assay: Harding Passey melanoma tumor and organ incorporation of radioactivity 48 hr after 2.2 microCi dose injected intramuscularly in mouse kidney; format: functional
Outline: as §2

Mus musculus [7] = assay: Harding Passey melanoma tumor and organ incorporation of radioactivity 48 hr after 2.2 microCi dose injected intramuscularly in mouse liver; format: functional
Outline: as §2

Mus musculus [8] = assay: Cloudman S 91 melanoma tumor and organ incorporation of radioactivity 48 hr after 2.2 microCi dose injected intramuscularly in mouse tumor; format: functional
Outline: as §1

Mus musculus [9] = assay: Cloudman S 91 melanoma tumor and organ incorporation of radioactivity 48 h after 2.2 microCi dose injected intramuscularly in mouse eye; format: functional
Outline: as §1

Mus musculus [10] = assay: Harding Passey melanoma tumor and organ incorporation of radioactivity 48 hr after 2.2 microCi dose injected intramuscularly in mouse spleen; format: functional
Outline: as §2

Mus musculus [11] = assay: Cloudman S 91 melanoma tumor and organ incorporation of radioactivity 48 hr after 2.2 microCi dose injected intramuscularly in mouse liver; format: functional
Outline: as §1

Mus musculus [12] = assay: Harding Passey melanoma tumor and organ incorporation of radioactivity 48 hr after 2.2 microCi dose injected intramuscularly in mouse tumor; format: functional
Outline: as §2

Mus musculus [13] = assay: Harding Passey melanoma tumor and organ incorporation of radioactivity 48 hr after 2.2 microCi dose injected intramuscularly in mouse eye; format: functional
Outline: as §2

Mus musculus [14] = assay: Cloudman S 91 melanoma tumor and organ incorporation of radioactivity 48 hr after 2.2 microCi dose injected intramuscularly in mouse lung; format: functional
Outline: as §1

Mus musculus [15] = assay: Cloudman S 91 melanoma tumor and organ incorporation of radioactivity 48 hr after 1.4 microCi dose injected intramuscularly in mouse eye; format: functional
Outline: as §1

Mus musculus [16] = assay: Harding Passey melanoma tumor and organ incorporation of radioactivity 48 hr after 1.4 microCi dose injected intramuscularly in mouse liver; format: functional
Outline: as §2

Mus musculus [17] = assay: Cloudman S 91 melanoma tumor and organ incorporation of radioactivity 48 hr after 1.4 microCi dose injected intramuscularly in mouse tumor; format: functional
Outline: as §1

Mus musculus [18] = assay: Harding Passey melanoma tumor and organ incorporation of radioactivity 48 hr after 1.4 microCi dose injected intramuscularly in mouse tumor; format: functional
Outline: as §2

Mus musculus [19] = assay: Cloudman S 91 melanoma tumor and organ incorporation of radioactivity 48 hr after 1.4 microCi dose injected intramuscularly in mouse liver; format: functional
Outline: as §1

Mus musculus [20] = assay: Cloudman S 91 melanoma tumor and organ incorporation of radioactivity 48 hr after 1.4 microCi dose injected intramuscularly in mouse kidney; format: functional
Outline: as §1

Mus musculus [21] = assay: Cloudman S 91 melanoma tumor and organ incorporation of radioactivity 48 hr after 1.4 microCi dose injected intramuscularly in mouse spleen; format: functional
Outline: as §1

Mus musculus [22] = assay: Harding Passey melanoma tumor and organ incorporation of radioactivity 48 hr after 1.4 microCi dose injected intramuscularly in mouse spleen; format: functional
Outline: as §2

Mus musculus [23] = assay: Harding Passey melanoma tumor and organ incorporation of radioactivity 48 hr after 1.4 microCi dose injected intramuscularly in mouse kidney; format: functional
Outline: as §2

Mus musculus [24] = assay: Cloudman S 91 melanoma tumor and organ incorporation of radioactivity 48 h after 1.4 microCi dose injected intramuscularly in mouse lung; format: functional
Outline: as §1

Mus musculus [25] = assay: Harding Passey melanoma tumor and organ incorporation of radioactivity 48 hr after 1.4 microCi dose injected intramuscularly in mouse eye; format: functional
Outline: as §2

Mus musculus [26] = assay: Harding Passey melanoma tumor and organ incorporation of radioactivity 48 hr after 1.4 microCi dose injected intramuscularly in mouse lung; format: functional
Outline: as §2

Mus musculus [27] = assay: Harding Passey melanoma tumor and organ incorporation of radioactivity 48 hr after 5.1 microCi dose injected intramuscularly in mouse lung; format: functional
Outline: as §2

Mus musculus [28] = assay: Harding Passey melanoma tumor and organ incorporation of radioactivity 48 hr after 5.1 microCi dose injected intramuscularly in mouse tumor; format: functional
Outline: as §2

Mus musculus [29] = assay: Harding Passey melanoma tumor and organ incorporation of radioactivity 48 hr after 5.1 microCi dose injected intramuscularly in mouse kidney; format: functional
Outline: as §2

Mus musculus [30] = assay: Harding Passey melanoma tumor and organ incorporation of radioactivity 48 hr after 5.1 microCi dose injected intramuscularly in mouse spleen; format: functional
Outline: as §2

Mus musculus [31] = assay: Harding Passey melanoma tumor and organ incorporation of radioactivity 48 hr after 5.1 microCi dose injected intramuscularly in mouse eye; format: functional
Outline: as §2

Mus musculus [32] = assay: Harding Passey melanoma tumor and organ incorporation of radioactivity 48 hr after 5.1 microCi dose injected intramuscularly in mouse liver; format: functional
Outline: as §2

Compound | level, % of control at 1 µM (S91 [1]) | level, % of control at 10 µM (S91 [2]) | other results
N#CSCCCCc1cnc(S)nc1O | 93% | 100% | –
O=Cc1ccc(C(=O)OCCCCc2cnc(S)nc2O)cc1 | 118% | 98% | –
C/C=C/C=C/C(=O)OCCCCc1cnc(S)nc1O | 139% | 94% | –
OCCCCc1cnc(S)nc1O | 81% | 82% | Activity (Mus musculus [3]): 8 c.p.m. min-1 mg-1; Activity (Mus musculus [4]): 4 c.p.m. min-1 mg-1; Activity (Mus musculus [5]): 1.5 c.p.m. min-1 mg-1; Activity (Mus musculus [6]): 26.1 c.p.m. min-1 mg-1; Activity (Mus musculus [7]): 8.8 c.p.m. min-1 mg-1; Activity (Mus musculus [8]): 7.6 c.p.m. min-1 mg-1; Activity (Mus musculus [9]): 2.7 c.p.m. min-1 mg-1; Activity (Mus musculus [10]): 1.5 c.p.m. min-1 mg-1; Activity (Mus musculus [11]): 6.1 c.p.m. min-1 mg-1; Activity (Mus musculus [12]): 24.8 c.p.m. min-1 mg-1; Activity (Mus musculus [13]): 2.6 c.p.m. min-1 mg-1; Activity (Mus musculus [14]): 3 c.p.m. min-1 mg-1
O=C1CCCC/C1=C/CCCc1cnc(S)nc1O | 87% | 89% | –
CC(=O)OCCCCc1cnc(S)nc1O | 90% | 94% | –
CCOC(=O)c1ccc(/C=C(\C)c2ccc3c(c2)CCCC3)cc1 | 81% | 97% | –
C/C(=C\c1ccc(C(=O)OCCCCc2cnc(S)nc2O)cc1)c1ccc2c(c1)CCCC2 | 78% | 103% | Activity (Mus musculus [15]): 1.8 c.p.m. min-1 mg-1; Activity (Mus musculus [16]): 9.9 c.p.m. min-1 mg-1; Activity (Mus musculus [17]): 4.4 c.p.m. min-1 mg-1; Activity (Mus musculus [18]): 10.6 c.p.m. min-1 mg-1; Activity (Mus musculus [19]): 6.1 c.p.m. min-1 mg-1; Activity (Mus musculus [20]): 4.5 c.p.m. min-1 mg-1; Activity (Mus musculus [21]): 1.7 c.p.m. min-1 mg-1; Activity (Mus musculus [22]): 1.2 c.p.m. min-1 mg-1; Activity (Mus musculus [23]): 6.6 c.p.m. min-1 mg-1; Activity (Mus musculus [24]): 3.2 c.p.m. min-1 mg-1; Activity (Mus musculus [25]): 1.9 c.p.m. min-1 mg-1; Activity (Mus musculus [26]): 3.7 c.p.m. min-1 mg-1
O=Cc1ccc(C(=O)OCCc2cnc(S)nc2O)cc1 | 82% | 83% | –
C/C(=C\c1ccc(C(=O)OCCCCc2cnc(S)nc2O)cc1)c1ccc2c(c1)C(C)(C)CCC2(C)C | 146% | 84% | –
CC1=C(/C=C/C(C)=C/C=C/C(C)=C/C(=O)OCCCCc2cnc(S)nc2O)C(C)(C)CCC1 | 73% | – | –
C/C(=C\c1ccc(C(=O)O)cc1)c1ccc2c(c1)C(C)(C)CCC2(C)C | 122% | 98% | –
CC(O)Cc1cnc(S)nc1O (configuration not stated) | 134% | 106% | –
Oc1nc(S)ncc1CCCCBr | 109% | 100% | –
CCOC(=O)c1ccc(/C=C(\C)c2ccc3c(c2)C(C)(C)CCC3(C)C)cc1 [AROTINOID] | 134% | 98% | –
O=c1cc[nH]c(=S)[nH]1 [THIOURACIL] | 97% | 97% | Activity (Mus musculus [27]): 4.7 c.p.m. min-1 mg-1; Activity (Mus musculus [28]): 153.3 c.p.m. min-1 mg-1; Activity (Mus musculus [29]): 22.3 c.p.m. min-1 mg-1; Activity (Mus musculus [30]): 2.7 c.p.m. min-1 mg-1; Activity (Mus musculus [31]): 23.1 c.p.m. min-1 mg-1; Activity (Mus musculus [32]): 20.5 c.p.m. min-1 mg-1
CC1=C(/C=C/C(C)=C/C=C/C(C)=C/C(=O)O)C(C)(C)CCC1 [TRETINOIN] | 11% | – | –
